Screening results (PubChem)
In the library only some 2.3% were active in any assay of this set; here they are far more common.
TRPC6 inhibitor = mouse TRPC6 channel inhibitors, primary screen, cell-based, HEK293, membrane potential dye; Short transient receptor potential channel 6 (Mus musculus), Q61143; ACh-evoked depolarization; active compounds read low; B-score at 10 µM; hit rate 1.1% among 310,000;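 active means B-score under library mean minus 3 SD, initial fluorescence not abnormally high, positive integrated signal ratio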;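 further: B-score derived from integrated fluorescence ratio over the kinetic read; more negative B-score means stronger inhibition of depolarization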
TRPC4 inh = inhibitors of mouse TRPC4 channel, primary screen, Fluo4 calcium, HEK293 TRPC4beta/mu-opioid cells; AID 2247, 2010; B-score at 10 µM; DAMGO-evoked Fluo4 calcium flux; active compounds read low; hit rate 0.39% among 300,000;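 active means B-score over 3 SD under the library average, no early fluorescence shift, positive overall ratio signal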
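Assay system – HEK293 line stably carrying TRPC4beta and mu-opioid receptor · Doses – single dose · Detection – Fluo4 calcium-dye fluorescence, kinetic read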
TRPC4 act = activators of mouse TRPC4 channel, primary screen, Fluo4 calcium, HEK293 TRPC4beta/mu-opioid cells. Short transient receptor potential channel 4 (Mus musculus), Q9QUQ5. B-score at 10 µM. Fluo4 calcium fluorescence; active compounds read high. AID 2237, 2010. hit rate 0.49% among 310,000;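 active means B-score above 5 SD of library B-scores, and initial fluorescence ratio not above library mean plus 5 SD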;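 further: positive B-score marks a calcium rise read as TRPC4 activation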
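Material: HEK293 stable line with TRPC4beta plus mu-opioid receptor; technique: Fluo4 calcium-sensitive dye fluorescence, kinetic, 1 Hz baseline; timing: Fluo4 dye loading 45 min at room temperature, 110 s recording; controls: assay buffer as low control, maximal DAMGO as high control; read-out: integrated baseline-normalised fluorescence ratio, converted to per-well B score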
TRPC6 act = mouse TRPC6 channel activators, primary screen, cell-based, HEK293, membrane potential dye; Short transient receptor potential channel 6 (Mus musculus), Q61143; HEK293-TRPC6 membrane potential dye fluorescence; active compounds read high; B-score at 10 µM; hit rate 0.13% among 310,000; AID 2550, 2010;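 active means B-score of the integrated fluorescence ratio above library mean plus 3 SD, and starting fluorescence ratio within library mean plus 5 SD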;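 further: higher score means more depolarization so channel activation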
TRPC4 PAM = positive allosteric modulators of TRPC4, primary screen, cell-based, mouse TRPC4beta, HEK293 mu-opioid, Fluo-4 calcium; DAMGO EC20, Fluo-4 Ca2+ flux; active compounds read high; Short transient receptor potential channel 4 (Mus musculus), Q9QUQ5; B-score at 10 µM; hit rate 0.42% among 310,000;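 active means B-score of calcium response area above 5 SD of library B-scores, with initial fluorescence ratio within 5 SD of library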
A number is an active result; – = inactive.

SMILES	TRPC6 inhibitor	TRPC4 inh	TRPC4 act	TRPC6 act	TRPC4 PAM
COc1ccc2c(c1)c(C(=O)CN1CCN(c3ccccc3)CC1)c(C)n2C	–	–	–	–	–
O=[N+]([O-])c1ccc(NNS(=O)(=O)c2cc(Cl)ccc2Cl)nc1	–	–	–	–	–
CCOc1ccc(CN2CCN(C(=O)c3ccccc3)CC2)cc1	–	-7	–	–	–
COc1ccc(CCn2c(=S)[nH]c3cc(C(=O)N4CCOCC4)ccc3c2=O)cc1OC	–	–	–	–	20
O=C(C[n+]1cccc(CNC(=O)c2ccc(OC(F)F)cc2)c1)Nc1ccc(SC(F)F)cc1	–	-7	–	–	–
O=[N+]([O-])c1ccc(CN2CCN(c3nc4ccccc4s3)CC2)cc1	–	–	–	–	19
Cc1cc(S(N)(=O)=O)c(N)c(S(N)(=O)=O)c1	–	–	–	–	–
CCCN(CCC)CCNC(=O)c1cc2c(-c3ccc(Cl)cc3)nn(C)c2s1	–	–	47	–	–
Cc1ccc(NC(=O)CNCC(c2ccccc2)N(C)C)cc1F (centres undefined)	–	–	147	–	–
Cc1cccc(NC(=O)COc2coc(CN3CCN(c4ccccc4)CC3)cc2=O)c1	–	–	–	–	–
COc1ccc(C2C3=C(CC(C)(C)CC3=O)Oc3ncn(CC(C)C)c(=N)c32)cc1 (centres undefined)	–	–	–	–	–
COc1ccccc1-c1cc(-c2ccccc2)nc(=O)[nH]1	–	–	–	–	21
O=C(Nc1ccccc1)OC1CCC2CC1CCC2OC(=O)Nc1ccccc1 (centres undefined)	–	–	–	–	–
CCC(C)NC(=O)COCc1cc(-c2ccc3c(c2)OCO3)on1 (centres undefined)	–	–	–	–	–
N#CC(C#N)=c1ccc2c(c1)N1C3=C(CCCC3)CC3CCCCC31N=2 (centres undefined)	-8.5	–	–	–	–
CN(C)CCNc1nc2c(c(=O)[nH]c(=O)n2C)n1CC(O)COc1ccc(Cl)cc1 (centres undefined)	–	–	–	–	–
O=C(CCCN1C(=O)c2cccc3cccc(c23)C1=O)N1CCN(c2ccc(F)cc2)CC1	–	–	–	–	–
Cc1nc(NC(=O)c2ccc(Cl)cc2)nc2cc3c(cc12)OCO3	–	–	–	–	–
CCOc1cc(S(=O)(=O)NCc2ccccc2)c(OCC)cc1-n1cnnn1	–	–	–	–	–
CC1CC(=O)c2c(cc3c(-c4c(O)cc(O)c5c(O)c6c(cc45)OC(C)CC6=O)c(O)cc(O)c3c2O)O1 (centres undefined)	–	–	–	43	–
O=c1oc2ccccc2c(N2CCCCC2)c1CN1CCCC1	–	–	–	–	–
O=C(Nc1ccc(N2CCCC2)cc1)c1ccc(Br)o1	–	–	–	–	–
CCOP(=O)(c1ccccc1)c1nc(-c2ccccc2C)oc1N1CCCCC1 (centres undefined)	–	–	–	–	11
COc1ccc(C(CCNCc2ccc(N(C)C)cc2)c2ccccc2)cc1 (centres undefined)	–	–	104	–	–
Cn1c(N)c(C(=O)COC(=O)CNS(=O)(=O)c2ccc(Cl)c(Cl)c2)c(=O)n(C)c1=O	–	-6	–	–	–
SMILES	TRPC6 inhibitor	TRPC4 inh	TRPC4 act	TRPC6 act	TRPC4 PAM
O=C(N/N=C/c1cn(-c2cccs2)nc1-c1ccccc1)c1ccccc1Br	–	–	–	–	14
O=C(O)c1nn(CC(=O)N2CCN(c3ncc(C(F)(F)F)cc3Cl)CC2)c(=O)c2ccccc12	–	–	–	–	15
CCOC(=O)C1(Cc2cccc(OC)c2)CCN(Cc2ccc3c(c2)OCCO3)CC1	–	–	56	–	–
O=C(Nc1nnc(-c2cccs2)o1)c1cccc(C(F)(F)F)c1	–	–	127	–	–
NC(=O)CSc1nnc(-c2cccc(S(=O)(=O)N3CCOCC3)c2)n1C1CCCCCC1	–	–	–	–	–
Cc1csc2c(N3CCN(S(=O)(=O)c4ccc(Cl)cc4)CC3)ncnc12	–	–	–	–	10
CCOC(=O)C1CCCN(C2=C(NS(=O)(=O)c3ccc(Br)cc3)C(=O)c3ccccc3C2=O)C1 (centres undefined)	–	–	–	–	–
COc1cc2cccc(OC)c(=O)c2c(O)c1OC	–	–	–	–	–
O=C(NC1CCN(Cc2ccccc2)CC1)C12CC3CC(CC(C3)C1)C2	–	–	123	–	–
